Screening results from PubChem.
Most compounds without a hit are left out; they make up all but 4% or so of the library.
Ecoli rRNA inh = reduced GFP signal of wild-type E. coli, primary screen, bacterial rRNA inhibitor project, GFP/RFP fluorescence, OD600, single point; E. coli WT GFP vs humanized-ribosome RFP mutants, 24 h; hits give low values; DMSO median 0, no signal -100; GFP signal change (wild-type ribosome), % (test concentration not listed); 350,000 compounds, 1.6% hits; AID 720706, 2013;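 active = significant combined selectivity score with lowered wild-type GFP, culture density cut under 30%, mutant RFP and density less affected; inactive = any of these conditions unmet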
FGF22 binding = binders of human FGF22 protein, primary screen, FGF22 synaptogenesis inhibitor project, biophysical, thermal shift, single point; recombinant FGF22 thermal shift, SYPRO orange fluorescence; percent of sucrose octasulfate shift, DMSO zero; Fibroblast growth factor 22 (Homo sapiens), Q9HCT0; AID 651658, 2012; activity (Tm shift, normalised), % at 9.99 µM; 340,000 compounds, 1.5% hits;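 active = mean Tm shift, scaled 0 neutral to 100 positive control, at about 1.3% or above, every replicate too, limit read from the data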
Target sequence (Q9HCT0 whole entry, looked up): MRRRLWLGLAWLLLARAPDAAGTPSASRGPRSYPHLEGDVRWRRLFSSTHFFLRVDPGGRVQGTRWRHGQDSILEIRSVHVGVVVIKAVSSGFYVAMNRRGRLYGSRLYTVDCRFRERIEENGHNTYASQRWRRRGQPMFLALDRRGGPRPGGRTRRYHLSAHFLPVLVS
FN deposit inh = inhibitors of fibronectin matrix deposition, primary screen, AH1F cells, Alexa488-fibronectin fluorescence, plate reader. AH1F fibroblasts, overnight. inhibition, % at 12.6 µM. 350,000 compounds, 0.086% hits;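 active = mean inhibition across replicates of 30% or more, regardless of how many single replicates reach that level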;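 note: positive control wells lacked labelled fibronectin entirely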
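material = AH1F fibroblast monolayer depositing Alexa488-labelled fibronectin into matrix | amount = 10000 AH1F cells/well | buffer or medium = DMEM plus 2% serum, read in PBS | incubation = 1 h cell adhesion before compound, then overnight fibronectin incubation | detection = fluorescence at 485 nm excitation, 525 nm emission | evaluation = percent inhibition as loss of matrix-bound fibronectin fluorescence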
E-sel inducer = E-selectin induction in HUVECs, primary screen, imaging, HUVEC, immunofluorescence imaging, single point. 260,000 compounds, 0.37% hits. normalized: neutral wells 0, TNF-alpha wells 100. activation, % at 7.58 µM. P16581;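 active = mean E-selectin-positive cell signal at least 10% of the positive control, reached in at least 60% of replicates, without over 20% cell loss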
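Read-out: % PE-positive cells | Test system: HUVEC | Doses: One compound dose added by pin transfer | Buffer or medium: EGM-2 over gelatin coat | Signal: Immunofluorescence imaging | Benchmarks: TNF-alpha, DMSO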
SIRT5 inh = SIRT5 desuccinylase inhibitors, primary screen, biochemical, fluorescence imaging, single point, set 5; NAD-dependent protein deacylase sirtuin-5, mitochondrial (Homo sapiens), Q9NXA8; 330,000 compounds, 1.1% hits; inhibition, % at 15 µM; Purified SirT5, succinyl-peptide AMC, trypsin-coupled fluorescence; in the data active = inhibition above about 15%
Target sequence (Q9NXA8 whole entry, looked up): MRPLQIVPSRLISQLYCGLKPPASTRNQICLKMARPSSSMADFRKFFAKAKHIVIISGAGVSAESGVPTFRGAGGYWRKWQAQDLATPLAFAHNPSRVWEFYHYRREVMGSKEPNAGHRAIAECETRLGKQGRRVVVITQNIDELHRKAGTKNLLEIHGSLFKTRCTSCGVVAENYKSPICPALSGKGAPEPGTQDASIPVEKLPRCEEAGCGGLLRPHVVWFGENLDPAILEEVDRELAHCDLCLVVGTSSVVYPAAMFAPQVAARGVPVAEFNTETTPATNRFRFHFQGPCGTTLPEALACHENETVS
Statin myotox sup = suppressors of statin myotoxicity in C2C12 myotubes, primary screen, cell-based, single point, plate reader. rescue of ATP level, % at 7.49 µM. 330,000 compounds, 0.78% hits. C2C12 myotubes + simvastatin, ATP luminescence, 48 h; scaled: DMSO 0, geranylgeraniol control 100;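 active = mean ATP rescue above about 67%, or every replicate alone reaching that limit, limit read from the data, passing the limit was not always enough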;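 note: myotubes were challenged with 10 µM simvastatin during compound exposure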
The depositor's hits bear a star; u = inconclusive; x = not tested or not shown.

SMILES	Ecoli rRNA inh	FGF22 binding	FN deposit inh	E-sel inducer	SIRT5 inh	Statin myotox sup
C[C@@H]1CN([C@@H](C)CO)C(=O)c2cc(NC(=O)Cc3cn(C)c4ccccc34)ccc2O[C@@H]1CN(C)S(=O)(=O)c1cccs1	-2	0	x	x	1	38
CC(C)c1nnc(SCC(=O)NCc2ccc3c(c2)OCO3)n1C	x	x	-2	x	x	x
Cn1c(Cn2c(=O)sc3ccccc32)nnc1SCC(=O)Nc1ccc2c(c1)OCO2	8	44*	6	0	-4	-5
CN(Cc1ccc(F)cc1)C(=O)CCc1nnc(-c2ccccc2)o1	-5	0	1	0	-5	x
CC(Sc1nc2ccccc2n1C)C(=O)Nc1ccc(N2CCOCC2)cc1 (centres undefined)	-23*	0	x	x	x	x
N#Cc1nc(-c2ccco2)oc1N1CCCC1	x	x	x	x	x	112*
Cc1ccc(S(=O)(=O)NCc2csc(-c3cccs3)n2)cc1	-3	0	7	7	2	x
CCCNC(=O)C[C@H]1CC[C@@H]2[C@H](COc3ccc(NC(=O)c4cscn4)cc3C(=O)N2C)O1	1	0	1	0	0	-3
C[C@@H]1CN([C@@H](C)CO)C(=O)c2cccc(NC(=O)Nc3ccc(C(F)(F)F)cc3)c2O[C@H]1CN(C)S(=O)(=O)c1ccccc1	1	x	x	1	x	-27
C=CCSc1ncc(C(=O)OCC)c(N)n1	6	43*	3	0	0	x
C[C@@H]1CCCCO[C@@H](CN(C)CC2CC2)[C@H](C)CN([C@H](C)CO)C(=O)c2cc(NC(=O)CCCN(C)C)ccc2O1	6	0	x	0	-1	x
O=C(NC1CCCCC1)C1CCN(C(=O)NCc2ccccc2)CC1	x	x	x	x	x	103*
O=C(C[C@@H]1CC[C@@H]2[C@H](COC[C@H](O)CN2C(=O)Nc2ccc(C(F)(F)F)cc2)O1)NCC1CCCCC1	-54	0	-14	1	0	-48
O=C(Cn1cnc2ccccc2c1=O)Nc1ccc(S(=O)(=O)N2CCOCC2)cc1	-7	0	5	5	-1	-12
O=C(O)c1ccc(Nc2nc(-c3ccccc3)nc3ccccc23)cc1	-19	0	2	0	39*	-11
Cn1cc(CN2CCC(C(O)c3cccs3)CC2)c(-c2ccccc2F)n1 (centres undefined)	6	0	-7	-1	-7	3
O=C(CSc1ccccc1C(=O)O)NCc1ccccc1	7	0	-8	-1	15*	3
CCCCCCCCCC(=O)N1CCN(c2cc3c(cc2F)c(=O)c(C(=O)O)cn3CC)CC1	-32	0	-3	x	-2	-1
COc1cccc(NC(=O)CN(C)CC(=O)Nc2ccccc2-c2ccccc2)c1	-24*	0	x	0	-4	15
CC(C)CCSc1nc(N2CCOCC2)c2c(c1C#N)CC(C)(C)OC2	x	x	4	x	x	-44
O=C(CCN1CCCCC1)NCC[C@@H]1CC[C@@H](NC(=O)C2CCCC2)[C@@H](CO)O1	3	0	x	0	-1	-7
O=S(=O)(c1cccs1)N1CCCCN2[C@@H](CO)[C@@H](c3ccc(C4=CCCC4)cc3)[C@@H]2C1	-34*	0	x	-1	4	2
Cc1sc2ncnc(N3CCC(C(=O)NNC(=O)COc4cccc(C(F)(F)F)c4)CC3)c2c1C	-19*	0	-4	0	-5	x
O=C(CNC(=O)C1CC1)Nc1ccc(F)c(F)c1F	19	43*	1	0	-1	6
NS(=O)(=O)c1ccc(NC(=O)COC(=O)C2CCCCC2)cc1	x	44*	3	x	2	x
SMILES	Ecoli rRNA inh	FGF22 binding	FN deposit inh	E-sel inducer	SIRT5 inh	Statin myotox sup
C[C@@H]1CN([C@H](C)CO)S(=O)(=O)c2ccc(-c3cccc(F)c3)cc2O[C@H]1CN(C)C(=O)Nc1cc(F)ccc1F	-3	-1	x	0	16*	-84
CC(=O)Nc1ccc(NC(=O)C(C)OC(=O)CCCc2c[nH]c3ccccc23)cc1 (centres undefined)	1	0	-3	0	-3	-4
Cc1nn(CC(=O)c2ccccc2Cl)c(C)c1[N+](=O)[O-]	-5	0	3	u	-1	x
O=C(O)c1cccc(S(=O)(=O)N(Cc2ccccc2)c2ccc(Cl)cc2)c1	-44*	0	-2	0	3	21
CCOC(=O)CC1C(=O)NCCN1Cc1cccs1 (centres undefined)	-4	43*	-10	0	0	1
C[C@]12CCC(=O)C=C1CC[C@@H]1[C@@H]2[C@@H](O)C[C@]2(C=O)[C@@H](C(=O)CO)CC[C@@H]12	x	0	1	0	-4	-11
CCOC(=O)c1cc(-c2ccc(C)cc2)n(CCC(=O)NC(C)CC)c1C (centres undefined)	x	x	-1	x	x	6
CC1Cc2ccccc2N1C(=O)C1CCN(S(=O)(=O)Cc2ccccc2)CC1 (centres undefined)	x	x	-3	x	x	103*
C[C@H](NC(=O)C[C@H]1C[C@H]2c3cc(NC(=O)CC4CC4)ccc3O[C@H]2[C@@H](CO)O1)c1ccccc1	-1	0	-18	0	-2	6
Cc1ccc(S(=O)(=O)N(C)C[C@@H]2Oc3ncc(C#Cc4ccccc4)cc3C(=O)N([C@H](C)CO)C[C@@H]2C)cc1	0	0	4	0	16*	32
Cc1ccc(C(=O)OCC(=O)N(Cc2ccccc2)C(C)C)cc1C	-13	0	-3	0	x	x
C[C@H](NC(=O)C[C@@H]1CC[C@H](NC(=O)Cc2ccccn2)[C@@H](CO)O1)c1ccccc1	-1	0	4	0	3	7
O=C(c1ccncc1)N1CC2(C1)[C@@H](c1ccccc1)[C@@H](CO)N2CC1CCOCC1	2	x	-1	0	-1	x
CCN1C(=O)/C(=C2/Sc3ccccc3N2CC)S/C1=N\c1ncn[nH]1	x	44*	-2	0	-3	-6
O=C(C[C@H]1C[C@@H]2c3cc(NS(=O)(=O)c4ccc(F)cc4)ccc3O[C@@H]2[C@@H](CO)O1)NCc1ccc(Cl)cc1	-52	0	-20	0	2	15
CCN(CC)C(=O)c1ccc(NS(=O)(=O)c2ccccc2)cc1	x	x	12	x	x	103*
O=C1C(C=NCCCN2CCOCC2)=C(O)c2ccccc21	0	x	x	x	4	124*
